The test system of series [1] is Staphylococcus aureus. As to the kind of experiment: Attenuation of methicillin-resistant Staphylococcus aureus Mu 50 virulence in BALB/c mouse systemic infection model assessed as decrease in bacterial survival in kidney at 200 mg/kg, ip administered every 12 hrs for 108 hrs followed by bacterial challenge after first 12 hrs of compound dosing measured 5 days post infection. It is filed as functional, Mu50. In a few lines: (§1)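 Female BALB/c mice, 6-8 weeks old. Dosed ip every 12 h for 108 h. Challenged with 100 µL at 12 h: 1.6 × 10^8 CFU Mu50 or 4 × 10^7 CFU USA400 MW2. Sacrificed 5 days post-infection. Livers and kidneys homogenised in PBS/0.1% Triton X-100, serially plated on TSA, CFU counted; two-tailed Mann-Whitney.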

Series [2] relates to Staphylococcus aureus. As to the kind of experiment: Effect on methicillin-resistant Staphylococcus aureus Mu 50 growth at 0.05 mM after overnight incubation by plate reader method. It is filed as organism-based, Mu50. The settings on record: 50 µM. In a few lines: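 DMSO stock (20 mM) diluted in TSB to final 0.2 or 0.05 mM, overlaid with paraffin, pre-warmed 4 h at 37 °C. Overnight cultures adjusted to OD600 ~1.0 and inoculated to final OD600 ≈ 0.05. DMSO-matched growth controls. Incubated overnight at 37 °C; OD600 read every 30 min.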

Series [3] relates to Staphylococcus aureus. As to the kind of experiment: Sensitization of methicillin-resistant Staphylococcus aureus Mu 50 to H2O2-induced killing assessed as cell survival at 1 uM pre-incubated for 24 hrs before H2O2 exposure for 30 mins by serial dilution method (reference value: 30.67%). The format is functional. The note with it: Mu50.
Series [4] deals with Trichophyton verrucosum. As to the kind of experiment: Antifungal activity against naftifine-sensitive Trichophyton verrucosum after 7 days by serial dilution method. The format is functional. In a few lines:
(§2)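 Broth serial dilution in 96-well plates per NCCLS recommendations. Medium: RPMI 1640 buffered with 0.165 M MOPS. Fungi were ATCC strains or clinical isolates.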

The test system of series [5] is Staphylococcus aureus. As to the kind of experiment: Sensitization of Staphylococcus aureus Newman to human whole blood assessed as cell survival at 1 uM after 6 hrs by serial dilution method (reference value: 26.67%). It is filed as functional.
Series [6] has as its system Staphylococcus aureus. As to the kind of experiment: Attenuation of Staphylococcus aureus Newman virulence in BALB/c mouse systemic infection model assessed as decrease in bacterial survival in kidney at 50 mg/kg, ip administered every 12 hrs for 108 hrs followed by bacterial challenge after first 12 hrs of compound dosing measured 5 days post infection. The format is functional. Summed up:
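Abscess model in female BALB/c mice, 6-8 weeks old. Dosed ip every 12 h for 108 h; retro-orbital challenge with 1 × 10^7 CFU Newman in 100 µL at 12 h. Sacrificed day 5. Kidneys and hearts homogenised in PBS plus 0.1% Triton X-100 and plated on TSA for CFU. n = 13; two-tailed Mann-Whitney.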

In series [7] the test system is Staphylococcus aureus. As to the kind of experiment: Attenuation of Staphylococcus aureus Newman virulence in BALB/c mouse lethal infection model assessed as mouse survival administered ip every 12 hrs for 108 hrs followed by 2 x 10^7 CFU bacterial challenge after first 12 hrs of compound dosing measured 8 days post challenge. It is filed as functional. Summed up:
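Female BALB/c mice, 6-8 weeks old, kept specific pathogen-free. Dosed ip at 50 or 200 mg/kg every 12 h for 108 h (4.5 d). Challenged 12 h after the first dose with 2 × 10^7 CFU S. aureus Newman. Mortality followed; n = 15; log-rank test.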

Series [8] concerns the target T1, 4,4'-diapophytoene desaturase (4,4'-diaponeurosporene-forming) (Staphylococcus aureus (strain Newman)) (UniProt O07855).
T1 sequence (whole entry): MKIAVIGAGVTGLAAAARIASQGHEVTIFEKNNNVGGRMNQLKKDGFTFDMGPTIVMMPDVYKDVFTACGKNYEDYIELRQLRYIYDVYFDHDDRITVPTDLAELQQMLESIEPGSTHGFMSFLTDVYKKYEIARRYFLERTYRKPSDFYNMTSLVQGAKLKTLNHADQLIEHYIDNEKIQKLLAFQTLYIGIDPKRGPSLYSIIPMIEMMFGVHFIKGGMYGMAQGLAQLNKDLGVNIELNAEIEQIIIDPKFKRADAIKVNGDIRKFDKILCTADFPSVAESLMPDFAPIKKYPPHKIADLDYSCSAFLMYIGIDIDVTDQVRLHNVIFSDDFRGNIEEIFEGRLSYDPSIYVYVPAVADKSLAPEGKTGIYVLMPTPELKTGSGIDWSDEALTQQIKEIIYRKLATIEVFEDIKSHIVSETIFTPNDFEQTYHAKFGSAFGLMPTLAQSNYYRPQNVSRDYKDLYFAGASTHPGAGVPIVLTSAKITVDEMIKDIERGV
As to the kind of experiment: Inhibition of diapophytoene desaturase in Staphylococcus aureus Newman assessed as 4,4'-diapophytoene formation by HPLC method. The settings on record: Staphylococcus aureus subsp. aureus str. Newman.

For series [9], the system named is Trichophyton mentagrophytes. As to the kind of experiment: Antifungal activity against naftifine-sensitive Trichophyton mentagrophytes after 7 days by serial dilution method. The format is functional. In a few lines: as §2
The nature of series [10]: Aqueous solubility of the compound in water after 24 hrs by HPLC method. It is filed as physicochemical. Summed up: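 Excess solid stirred in pure water for 24 h, then filtered. Filtrate analysed by HPLC (10 µL injection). Concentration read against a calibration curve of peak area versus concentration, built from methanol solutions at 50–800 µg/mL.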
The test system of series [11] is Staphylococcus aureus. As to the kind of experiment: Attenuation of methicillin-resistant Staphylococcus aureus USA400 MW2 virulence in BALB/c mouse systemic infection model assessed as decrease in bacterial survival in kidney at 200 mg/kg, ip administered every 12 hrs for 108 hrs followed by bacterial challenge after first 12 hrs of compound dosing measured 5 days post infection. It is filed as functional. Summed up: as §1

Series [12] has as its system Staphylococcus aureus. As to the kind of experiment: Sensitization of Staphylococcus aureus Newman to H2O2-induced killing assessed as cell survival at 1 uM pre-incubated for 24 hrs before H2O2 exposure for 30 mins by serial dilution method (reference value: 30.43%). The format is functional.
The subject of series [13] is Staphylococcus aureus. As to the kind of experiment: Sensitization of methicillin-resistant Staphylococcus aureus USA300 LAC to human whole blood assessed as cell survival at 1 uM after 6 hrs by serial dilution method (reference value: 12.17%). The format is functional. The settings on record: LAC USA300, 6 h.
Series [14] has as its system Staphylococcus aureus. As to the kind of experiment: Sensitization of methicillin-resistant Staphylococcus aureus USA300 LAC to H2O2-induced killing assessed as cell survival at 1 uM pre-incubated for 24 hrs before H2O2 exposure for 30 mins by serial dilution method (reference value: 15.83%). It is filed as functional.
Series [15] deals with Staphylococcus aureus. As to the kind of experiment: Sensitization of methicillin-resistant Staphylococcus aureus USA400 MW2 to H2O2-induced killing assessed as cell survival at 1 uM pre-incubated for 24 hrs before H2O2 exposure for 30 mins by serial dilution method (reference value: 14.17%). The format is functional.
In series [16] the test system is Staphylococcus aureus. As to the kind of experiment: Attenuation of methicillin-resistant Staphylococcus aureus Mu 50 virulence in BALB/c mouse systemic infection model assessed as decrease in bacterial survival in kidney at 50 mg/kg, ip administered every 12 hrs for 108 hrs followed by bacterial challenge after first 12 hrs of compound dosing measured 5 days post infection. It is filed as functional, Mu50. In a few lines:
as §1

In series [17] the test system is Staphylococcus aureus. As to the kind of experiment: Attenuation of methicillin-resistant Staphylococcus aureus Mu 50 virulence in BALB/c mouse systemic infection model assessed as decrease in bacterial survival in liver at 50 mg/kg, ip administered every 12 hrs for 108 hrs followed by bacterial challenge after first 12 hrs of compound dosing measured 5 days post infection. The format is functional, Mu50. In a few lines: as §1

Series [18] relates to Staphylococcus aureus. As to the kind of experiment: Attenuation of methicillin-resistant Staphylococcus aureus USA400 MW2 virulence in BALB/c mouse systemic infection model assessed as decrease in bacterial burden in liver at 50 mg/kg, ip administered every 12 hrs for 108 hrs followed by bacterial challenge after first 12 hrs of compound dosing measured 5 days post infection. The format is functional. In a few lines:
as §1

Molecules are shown by their SMILES. Active and inactive are the calls of the source. The calls are words filed in the database; no cut-off is given here. Bounds are passed on as bounds.

Consider one compound from ChEMBL document CHEMBL3826951, “Discovery of Benzocycloalkane Derivatives Efficiently Blocking Bacterial Virulence for the Treatment of Methicillin-Resistant S. aureus (MRSA) Infections by Targeting Diapophytoene Desaturase (CrtN)” (J Med Chem, 2016).

Turning to `COc1ccc(/C=C/CN(C)Cc2ccc3c(c2)CCCCC3)cc1.Cl`, the Activity was 2.27 log10CFU in series [1]; “Non-toxic” in series [2]; 1.17 log10CFU in [6]; 99.5% in series [11]; 0.99 log10CFU in [16]; 2.44 log10CFU in [17]. Further, the Activity in series [18] was 3.87 log10CFU. The survival at 1 µM was determined as 4.44% in [3]; 1.83% in series [5]; 0.83% in series [12]; 0.95% in [13]; 0.98% in series [14]; 0.96% in [15]. Besides, the “MIC=<80” value in [4] and in series [9] was 8 µg/mL in each case. Moreover, the Survival in series [7] is reported as above 60%. For the same compound, the inhibition result in series [8] was “Active”. In series [10], this compound returned a solubility at 24 h of 4240 µg/mL.
